In ChEMBL document CHEMBL4130528, “Serotonin Analogues as Inhibitors of Breast Cancer Cell Growth” (ACS Med Chem Lett, 2017):
Activity calls are given as the source filed them. The calls are words filed in the database; no cut-off is given here.

What was measured:
[1] = tested on: MDA-MB-231; experiment: Cytotoxicity against human MDA-MB-231 cells assessed as reduction in cell viability by cell titer 96 aqueous one solution based assay; format: functional
Outline: (§1)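 MDA-MB-231 and MCF-7 breast cancer cells were treated with increasing concentrations of compound. Viability was read by MTS assay, and IC50 values were derived from the concentration–response data.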

[2] = tested on: MCF7; experiment: Cytotoxicity against human MCF7 cells assessed as reduction in cell viability by cell titer 96 aqueous one solution based assay; format: functional; outline: as §1
[3] = tested on: MDA-MB-231; experiment: Effect on total p70S6K level in human MDA-MB-231 cells at 20 uM after 12 hrs by RPPA analysis; format: cell-based; conditions: mda-mb-231, 12 h
[4] = molecular target: T1, AMP-activated protein kinase, AMPK (Homo sapiens) (UniProt P54646+O43741+P54619+Q9UGJ0+Q9Y478+Q13131+Q9UGI9); experiment: Increase in AMPK phosphorylation at T172 in human MCF7 cells at 20 uM after 12 hrs by RPPA analysis; format: cell-based
[5] = tested on: MDA-MB-157; experiment: Induction of apoptosis in human MDA-MB-157 cells assessed as increase in cleaved PARP level up to 10 uM by Western blot analysis; format: functional, cell-based
Outline: (§2)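 Cells were treated with a range of compound concentrations. Apoptosis was assessed by Western blot detection of cleaved poly-ADP ribose polymerase (PARP).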

[6] = tested on: MDA-MB-231; experiment: Inhibition of PI3K/AKT in human MDA-MB-231 cells assessed as reduction in mTOR phosphorylation at Ser2448 at 20 uM after 12 hrs by RPPA analysis; format: cell-based
[7] = tested on: MDA-MB-231; experiment: Inhibition of PI3K/AKT in human MDA-MB-231 cells assessed as reduction in mTOR phosphorylation at Ser2448 up to 10 uM by Western blot analysis; format: cell-based
[8] = tested on: MCF7; experiment: Inhibition of PI3K/AKT in human MCF7 cells assessed as reduction in mTOR phosphorylation at Ser2448 at 20 uM after 12 hrs by RPPA analysis; format: cell-based
[9] = molecular target: T1, AMP-activated protein kinase, AMPK (Homo sapiens); experiment: Increase in AMPK phosphorylation at T172 in human MDA-MB-231 cells at 20 uM after 12 hrs by RPPA analysis; format: cell-based
[10] = tested on: MDA-MB-231; experiment: Effect on total S6 level in human MDA-MB-231 cells at 20 uM after 12 hrs by RPPA analysis; format: cell-based; conditions: mda-mb-231, 12 h
[11] = tested on: MDA-MB-231; experiment: Cytotoxicity against human MDA-MB-231 cells assessed as reduction in cell viability up to 10 uM in serum-free medium by cell titer 96 aqueous one solution based assay; format: functional
Outline: (§3)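 Viability was measured by MTS after treating triple-negative breast cancer cells in serum-free medium, either alone or with BSA added to the serum-free medium, across a concentration series.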

[12] = tested on: MDA-MB-231; experiment: Inhibition of mTORC1 signaling in human MDA-MB-231 cells assessed as reduction in S6 phosphorylation at Ser240 at 20 uM after 12 hrs by RPPA analysis; format: cell-based
[13] = tested on: MDA-MB-157; experiment: Inhibition of PI3K/AKT in human MDA-MB-157 cells assessed as reduction in mTOR phosphorylation at Ser2448 up to 10 uM by Western blot analysis; format: cell-based
[14] = tested on: MDA-MB-157; experiment: Cytotoxicity against human MDA-MB-157 cells assessed as reduction in cell viability up to 10 uM in presence of bovine serum albumin by cell titer 96 aqueous one solution based assay; format: functional; outline: as §3
[15] = molecular target: T2, Acetyl-CoA carboxylase (Homo sapiens) (UniProt Q13085+O00763); experiment: Increase in ACC phosphorylation at Ser79 in human MCF7 cells at 20 uM after 12 hrs by RPPA analysis; format: cell-based
[16] = tested on: MDA-MB-231; experiment: Inhibition of mTORC1 signaling in human MDA-MB-231 cells assessed as reduction in S6 phosphorylation at Ser244 at 20 uM after 12 hrs by RPPA analysis; format: cell-based
[17] = tested on: MDA-MB-157; experiment: Inhibition of mTORC1 signaling in human MDA-MB-157 cells assessed as reduction in […] at 10 uM by Western blot analysis; format: cell-based
[18] = molecular target: T2, Acetyl-CoA carboxylase (Homo sapiens); experiment: Increase in ACC phosphorylation at Ser79 in human MDA-MB-231 cells at 20 uM after 12 hrs by RPPA analysis; format: cell-based
[19] = tested on: MDA-MB-231; experiment: Induction of apoptosis in human MDA-MB-231 cells assessed as increase in caspase 3/7 activity by Caspase-Glo 3/7 luciferase-based assay; format: functional, cell-based
Outline: (§4)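 Cells were treated with a range of compound concentrations. Apoptosis was read as caspase-3/7 activity using a luciferase-based luminescent assay.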

[20] = tested on: MDA-MB-157; experiment: Cytotoxicity against human MDA-MB-157 cells assessed as reduction in cell viability up to 10 uM in serum-free medium by cell titer 96 aqueous one solution based assay; format: functional; outline: as §3
[21] = tested on: MDA-MB-157; experiment: Induction of apoptosis in human MDA-MB-157 cells assessed as increase in caspase 3/7 activity up to 10 uM by Caspase-Glo 3/7 luciferase-based assay; format: functional, cell-based; outline: as §4
[22] = tested on: MDA-MB-231; experiment: Cytotoxicity against human MDA-MB-231 cells assessed as reduction in cell viability up to 10 uM in presence of bovine serum albumin by cell titer 96 aqueous one solution based assay; format: functional; outline: as §3
[23] = tested on: MDA-MB-231; experiment: Induction of apoptosis in human MDA-MB-231 cells assessed as increase in cleaved PARP level up to 10 uM by Western blot analysis; format: functional, cell-based; outline: as §2
[24] = tested on: MDA-MB-231; experiment: Cytotoxicity against human MDA-MB-231 cells assessed as reduction in cell viability up to 10 uM after 24 to 72 hrs by cell titer 96 aqueous one solution based assay; format: functional
Outline: (§5)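 Triple-negative breast cancer cells were incubated with compound for 24, 48 or 72 h. Viability was then measured by MTS assay across a concentration series.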

[25] = tested on: MDA-MB-231; experiment: Inhibition of mTORC1 signaling in human MDA-MB-231 cells assessed as reduction in […] at 10 uM by Western blot analysis; format: cell-based
[26] = tested on: MDA-MB-231; experiment: Inhibition of mTORC1 signaling in human MDA-MB-231 cells assessed as reduction in p70S6K phosphorylation at Thr389 at 20 uM after 12 hrs by RPPA analysis; format: cell-based
[27] = tested on: MDA-MB-157; experiment: Cytotoxicity against human MDA-MB-157 cells assessed as reduction in cell viability up to 10 uM after 24 to 72 hrs by cell titer 96 aqueous one solution based assay; format: functional; outline: as §5
[28] = tested on: MDA-MB-231; experiment: Inhibition of mTORC1 signaling in human MDA-MB-231 cells assessed as reduction in S6 phosphorylation at Ser236 at 20 uM after 12 hrs by RPPA analysis; format: cell-based
[29] = tested on: MDA-MB-231; experiment: Inhibition of mTORC1 signaling in human MDA-MB-231 cells assessed as reduction in S6 phosphorylation at Ser235 at 20 uM after 12 hrs by RPPA analysis; format: cell-based
[30] = tested on: MDA-MB-231; experiment: Inhibition of mTORC1 signaling in human MDA-MB-231 cells assessed as glycine accumulation after 7 to 24 hrs by 1H-MRS analysis; format: cell-based
Outline: (§6)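 MDA-MB-231 cells were treated for 7 or 24 h, and intracellular metabolites were profiled by 1H-MRS. Treated and untreated groups were compared by principal component analysis.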

[31] = tested on: MDA-MB-231; experiment: Inhibition of mTORC1 signaling in human MDA-MB-231 cells assessed as intracellular UDP N-acetylglucosamine accumulation after 7 to 24 hrs by 1H-MRS analysis; format: cell-based; outline: as §6
[32] = tested on: MDA-MB-231; experiment: Inhibition of mTORC1 signaling in human MDA-MB-231 cells assessed as glutamine accumulation after 7 to 24 hrs by 1H-MRS analysis; format: cell-based; outline: as §6
[33] = tested on: MDA-MB-231; experiment: Inhibition of mTORC1 signaling in human MDA-MB-231 cells assessed as alanine accumulation after 7 to 24 hrs by 1H-MRS analysis; format: cell-based; outline: as §6
[34] = tested on: MDA-MB-231; experiment: Inhibition of mTORC1 signaling in human MDA-MB-231 cells assessed as proline accumulation after 7 to 24 hrs by 1H-MRS analysis; format: cell-based; outline: as §6
[35] = tested on: MDA-MB-231; experiment: Inhibition of mTORC1 signaling in human MDA-MB-231 cells assessed as phenylalanine accumulation after 7 to 24 hrs by 1H-MRS analysis; format: cell-based; outline: as §6
[36] = tested on: MDA-MB-231; experiment: Inhibition of mTORC1 signaling in human MDA-MB-231 cells assessed as tyrosine accumulation after 7 to 24 hrs by 1H-MRS analysis; format: cell-based; outline: as §6
[37] = tested on: MDA-MB-231; experiment: Inhibition of mTORC1 signaling in human MDA-MB-231 cells assessed as aspartate accumulation after 7 to 24 hrs by 1H-MRS analysis; format: cell-based; outline: as §6
[38] = tested on: MDA-MB-231; experiment: Inhibition of mTORC1 signaling in human MDA-MB-231 cells assessed as intracellular UDP-glucose accumulation after 7 to 24 hrs by 1H-MRS analysis; format: cell-based; outline: as §6
[39] = tested on: MDA-MB-231; experiment: Cytotoxicity against human MDA-MB-231 cells assessed as reduction in cell viability after 24 to 72 hrs by cell titer 96 aqueous one solution based assay; format: functional; outline: as §5

`NCCc1c[nH]c2ccc(OCc3ccc(COc4ccc5[nH]cc(CCN)c5c4)cc3)cc12` gave an IC50 [1] of 20 µM and an IC50 [2] of 24 µM.

`NCCc1c[nH]c2ccccc12` [TRYPTAMINE] was tested, and the IC50 [1] was > 50 µM and the IC50 [2] was > 50 µM.

In the case of `CCCCCCCCCCOc1ccc2[nH]cc(CCN)c2c1`, the IC50 [1] is reported as 4.4 µM and the IC50 [2] is reported as 9 µM.

Work on `NCCc1c[nH]c2ccc(OCCCCCCCCCBr)cc12` yielded an IC50 [1] of 10 µM and an IC50 [2] of 17 µM.

`CCCCCCCCCCCCCCOc1ccc2[nH]cc(CCN)c2c1` was tested, and the IC50 [1] was 4.8 µM and the IC50 [2] was 8.4 µM.

In the case of `CCCCCCCCCOc1cccc2[nH]cc(CCN)c12.Cl`, the Activity [3] is reported as “Non-Toxic”, the Activity [4] is reported as “Active” and the Activity [5] is reported as “Active”. For the same compound, the inhibition [6] was “inactive”, the IC50 [1] was 4.2 µM and the inhibition [7] was “inactive”. For the same compound, the inhibition [8] was “inactive”, the Activity [9] was “Active” and the Activity [10] was “Non-Toxic”. For the same compound, the Activity [11] was “Active”, the inhibition [12] was “Active” and the inhibition [13] was “inactive”. For the same compound, the IC50 [2] was 4.9 µM, the Activity [14] was “Active” and the Activity [15] was “Active”. For the same compound, the inhibition [16] was “Active”, the inhibition [17] was “Active” and the Activity [18] was “Active”. The Activity [19] was “Dose-dependent effect”, the Activity [20] was “Active” and the Activity [21] was “Active”. For the same compound, the Activity [22] was “inactive”, the Activity [23] was “Active” and the Activity [24] was “Active”. The inhibition [25] was “Active”, the inhibition [26] was “Active” and the Activity [27] was “Active”. For the same compound, the inhibition [28] was “Active” and the inhibition [29] was “Active”.

In the case of `CCCCCCCCOc1ccc2[nH]cc(CCN)c2c1`, the IC50 [1] is reported as 7.3 µM and the IC50 [2] is reported as 13 µM.

With `CCCCC(CC)COc1ccc2[nH]cc(CCN)c2c1` (stereo not given) the IC50 [1] was 8.2 µM and the IC50 [2] was 15 µM.

In the case of `CCCCCCCCCCCCOc1ccc2[nH]cc(CCN)c2c1.Cl`, the Activity [3] is reported as “Non-Toxic”, the Activity [4] is reported as “Active” and the Activity [5] is reported as “Active”. The inhibition [6] was “inactive”, the inhibition [30] was “Active” and the IC50 [1] was 4.6 µM. The inhibition [31] was “Active”, the inhibition [7] was “inactive” and the inhibition [8] was “inactive”. For the same compound, the Activity [9] was “Active”, the inhibition [32] was “Active” and the Activity [10] was “Non-Toxic”. For the same compound, the inhibition [33] was “Active”, the Activity [11] was “inactive” and the inhibition [12] was “Active”. The inhibition [13] was “inactive”, the IC50 [2] was 5.1 µM and the Activity [14] was “Active”. The inhibition [34] was “Active”, the Activity [15] was “Active” and the inhibition [16] was “Active”. The inhibition [35] was “Active”, the inhibition [17] was “Active” and the Activity [18] was “Active”. The Activity [19] was “Dose-dependent effect”, the inhibition [36] was “Active” and the Activity [20] was “Active”. For the same compound, the Activity [21] was “Active”, the inhibition [37] was “Active” and the Activity [23] was “Active”. The inhibition [25] was “Active”, the inhibition [38] was “Active” and the inhibition [26] was “Active”. For the same compound, the Activity [27] was “Active”, the inhibition [28] was “Active” and the Activity [39] was “Active”. For the same compound, the inhibition [29] was “Active”.
